Measurements: ChEMBL document CHEMBL2040734, “Benzothiazoles: search for anticancer agents” (2012)

How the values were obtained:
Format in all cases: functional
[1] = tested on: MCF7; experiment: Cytotoxicity against human MCF7 cells assessed as cell growth at 0.1 uM after 48 hrs by sulforhodamine B assay; conditions: MCF7, 48 h, read-out: Activity
[2] = tested on: IGROV-1; experiment: Cytotoxicity against human IGROV1 cells assessed as cell growth at 10 uM after 48 hrs by sulforhodamine B assay; conditions: IGROV-1, 48 h, read-out: Activity
[3] = tested on: NCI-H322M; experiment: Cytotoxicity against human NCI-H322M cells assessed as cell growth at 0.01 uM after 48 hrs by sulforhodamine B assay; conditions: read-out: Activity
[4] = tested on: NCI-H460; experiment: Growth inhibition of human NCI-H460 cells after 48 hrs by sulforhodamine B assay; conditions: NCI-H460, 48 h
Summary of the method: (§1)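 Adherent NCI-60 lines were grown in RPMI 1640 with 5% FBS and 2 mM L-glutamine, plated at 5000–40,000 cells/well and preincubated 24 h. They were then exposed to five concentrations (0.01–100 µM, from a DMSO stock) for 48 h at 37 °C, 5% CO2. Cells were fixed with cold TCA (10% final, 60 min, 4 °C) and stained with 0.4% SRB. Dye was solubilized in 10 mM Tris base and A515 read. GI50 was derived from time-zero, control and treated absorbances.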

[5] = tested on: ACHN; experiment: Cytotoxicity against human ACHN cells assessed as cell growth at 1 uM after 48 hrs by sulforhodamine B assay; conditions: read-out: Activity
Summary of the method: (§2)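 NCI-60 five-dose screen. Cells were grown in RPMI 1640 with 5% FBS and 2 mM L-glutamine and preincubated 24 h. Compound (DMSO stock) was tested at 0.01, 0.1, 1, 10 and 100 µM for 48 h at 37 °C. Cells were fixed in situ with cold TCA (final 10%) and stained with 0.4% SRB. A515 was read, and percent growth was calculated against time-zero and control plates.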

[6] = tested on: HL-60(TB); experiment: Cytotoxicity against human HL-60(TB) cells assessed as cell growth at 100 uM after 48 hrs by sulforhodamine B assay; conditions: HL-60, 48 h, read-out: Activity
Summary of the method: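 NCI five-dose screen on the HL-60(TB) leukaemia line, grown in RPMI 1640 with 5% FBS and 2 mM L-glutamine and plated for 24 h before dosing. DMSO stocks were diluted in medium. Cells were exposed 48 h at 37 °C, then settled cells were fixed in 16% TCA (final) and stained with SRB, absorbance 515 nm. Percent growth = (Ti−Tz)/(C−Tz)×100, or (Ti−Tz)/Tz×100 when Ti<Tz.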

[7] = tested on: A549; experiment: Cytotoxicity against human A549 cells assessed as cell growth at 0.01 uM after 48 hrs by sulforhodamine B assay; conditions: A549, 48 h, read-out: Activity; summary of the method: as §2
[8] = tested on: NCI/ADR-RES; experiment: Cytotoxicity against human NCI/ADR-RES cells assessed as cell growth at 10 uM after 48 hrs by sulforhodamine B assay; conditions: read-out: Activity
[9] = tested on: HCT-15; experiment: Cytotoxicity against human HCT15 cells assessed as cell growth at 100 uM after 48 hrs by sulforhodamine B assay; conditions: HCT-15, 48 h, read-out: Activity
Summary of the method: (§3)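 Five-dose NCI panel run at 0.01, 0.1, 1, 10 and 100 µM. Cells were in RPMI 1640 with 5% FBS and 2 mM L-glutamine, seeded at 5000–40,000 cells/well and pre-incubated 24 h. Drug was diluted from a DMSO stock into medium with 50 µg/ml gentamicin. Exposure was 48 h at 37 °C, 5% CO2. Cells were fixed with cold TCA and stained with 0.4% SRB, read at 515 nm. Percent growth came from time-zero, control and test absorbances.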

[10] = tested on: UO-31; experiment: Cytotoxicity against human UO31 cells assessed as cell growth at 10 uM after 48 hrs by sulforhodamine B assay; conditions: UO-31, 48 h, read-out: Activity
[11] = tested on: M14; experiment: Cytotoxicity against human M14 cells assessed as cell growth at 10 uM after 48 hrs by sulforhodamine B assay; conditions: M14, 48 h, read-out: Activity
[12] = tested on: ACHN; experiment: Cytotoxicity against human ACHN cells assessed as cell growth at 0.1 uM after 48 hrs by sulforhodamine B assay; conditions: read-out: Activity; summary of the method: as §2
[13] = tested on: A498; experiment: Cytotoxicity against human A498 cells assessed as cell growth at 10 '-5 M after 48 hrs by sulforhodamine B assay; conditions: A498, 48 h, read-out: Activity
Summary of the method: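 Primary NCI-60 single-dose screen at 10 µM. Cells were grown in RPMI 1640 with 5% FBS and 2 mM L-glutamine and plated 24 h before drug addition. Compound was solubilized in DMSO, then exposed for 48 h at 37 °C under 5% CO2. Cells were TCA-fixed and stained with SRB, and absorbance was read at 515 nm. Growth was expressed relative to time-zero and untreated controls.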

[14] = tested on: BT-549; experiment: Cytotoxicity against human BT549 cells assessed as cell growth at 0.01 uM after 48 hrs by sulforhodamine B assay; conditions: BT-549, 48 h, read-out: Activity; summary of the method: as §2
[15] = tested on: COLO 205; experiment: Cytotoxicity against human COLO205 cells assessed as cell growth at 0.01 uM after 48 hrs by sulforhodamine B assay; conditions: COLO 205, 48 h, read-out: Activity; summary of the method: as §2
[16] = tested on: T47D; experiment: Cytotoxicity against human T47D cells assessed as cell growth at 10 '-5 M after 48 hrs by sulforhodamine B assay; conditions: read-out: Activity
[17] = tested on: MCF7; experiment: Cytotoxicity against human MCF7 cells assessed as cell growth at 10 uM after 48 hrs by sulforhodamine B assay; conditions: MCF7, 48 h, read-out: Activity
[18] = tested on: KM12; experiment: Growth inhibition of human KM12 cells after 48 hrs by sulforhodamine B assay; conditions: KM12, 48 h; for CC50: read-out: LC50 (the source's name); summary of the method: as §1
[19] = tested on: SK-MEL-5; experiment: Cytotoxicity against human SK-MEL-5 cells assessed as cell growth at 100 uM after 48 hrs by sulforhodamine B assay; conditions: SK-MEL-5, 48 h, read-out: Activity
[20] = Cytotoxicity against human Hs 578T cells assessed as cell growth at 1 uM after 48 hrs by sulforhodamine B assay; conditions: read-out: Activity; summary of the method: as §3
[21] = tested on: TK-10; experiment: Cytotoxicity against human TK10 cells assessed as cell growth at 100 uM after 48 hrs by sulforhodamine B assay; conditions: TK-10, 48 h, read-out: Activity
[22] = tested on: LOX IMVI; experiment: Cytotoxicity against human LOXIMVI cells assessed as cell growth at 1 uM after 48 hrs by sulforhodamine B assay; conditions: read-out: Activity
[23] = tested on: UO-31; experiment: Cytotoxicity against human UO31 cells assessed as cell growth at 100 uM after 48 hrs by sulforhodamine B assay; conditions: UO-31, 48 h, read-out: Activity
[24] = tested on: HOP-62; experiment: Cytotoxicity against human HOP62 cells assessed as cell growth at 100 uM after 48 hrs by sulforhodamine B assay; conditions: HOP-62, 48 h, read-out: Activity; summary of the method: as §3
[25] = tested on: U-251; experiment: Cytotoxicity against human U251 cells assessed as cell growth at 100 uM after 48 hrs by sulforhodamine B assay; conditions: U-251, 48 h, read-out: Activity
[26] = tested on: IGROV-1; experiment: Cytotoxicity against human IGROV1 cells assessed as cell growth at 100 uM after 48 hrs by sulforhodamine B assay; conditions: IGROV-1, 48 h, read-out: Activity
[27] = tested on: MCF7; experiment: Cytotoxicity against human MCF7 cells assessed as cell growth at 100 uM after 48 hrs by sulforhodamine B assay; conditions: MCF7, 48 h, read-out: Activity
[28] = tested on: SNB-75; experiment: Cytotoxicity against human SNB75 cells assessed as cell growth at 0.1 uM after 48 hrs by sulforhodamine B assay; conditions: SNB-75, 48 h, read-out: Activity

Compound	growth at 0.1 µM [1] [%]	growth at 10 µM [2] [%]	growth at 0.01 µM [3] [%]	TGI [4] [nM]	growth at 1 µM [5] [%]	growth at 100 µM [6] [%]	growth at 0.01 µM [7] [%]	growth at 10 µM [8] [%]	growth at 100 µM [9] [%]	growth at 10 µM [10] [%]	growth at 10 µM [11] [%]	growth at 0.1 µM [12] [%]	growth at 10 µM [13] [%]	growth at 0.01 µM [14] [%]	growth at 0.01 µM [15] [%]	growth at 10 µM [16] [%]	growth at 10 µM [17] [%]	GI50 [18] [nM]	TGI [18] [nM]	CC50 [18] [nM]	further results
Cc1ccc2nc(Nc3c(C)cccc3C)sc2c1	92	42	97	> 100000	84	53	103	22	40	49	42	105	38	98	107	45.8	19	1550	> 100000	> 100000	LC50 (concentration killing 50% of cells) [4]: > 100000 nM; growth at 100 µM [19]: 60%; growth at 1 µM [20]: 64%; growth at 100 µM [21]: 72%; growth at 1 µM [22]: 62%; growth at 100 µM [23]: 80%; growth at 100 µM [24]: 10%; growth at 100 µM [25]: 31%; growth at 100 µM [26]: 33%; growth at 100 µM [27]: 46%; growth at 0.1 µM [28]: 61%
Clc1cccc(Cl)c1Nc1nc2cccc(Cl)c2s1	87	-55	92	2970	60	-57	103	-72	-74	-91	-68	98	-53.6	102	105	-4.9	-86	1200	2480	5150	GI50 [4]: 1320 nM; growth at 100 µM [19]: -76%; growth at 1 µM [20]: 49%; growth at 100 µM [21]: -67%; growth at 1 µM [22]: 55%; growth at 100 µM [23]: -62%; growth at 100 µM [24]: -75%; growth at 100 µM [25]: -50%; growth at 100 µM [26]: -55%; growth at 100 µM [27]: -55%; growth at 0.1 µM [28]: 85%
